KCNQ1 act: potentiators or activators of human KCNQ1 potassium channel. P51787. CHO-K1 KCNQ1, thallium flux FluxOR fluorescence; stronger effect = higher value. B-score at 10 µM. actives 0.35% (n = 310,000). AID 2648;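 active = fluorescence ratio B-score, a plate-corrected score, at least three library SD, with initial intensity B-score within 5 SD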
Target sequence (P51787 whole entry, looked up): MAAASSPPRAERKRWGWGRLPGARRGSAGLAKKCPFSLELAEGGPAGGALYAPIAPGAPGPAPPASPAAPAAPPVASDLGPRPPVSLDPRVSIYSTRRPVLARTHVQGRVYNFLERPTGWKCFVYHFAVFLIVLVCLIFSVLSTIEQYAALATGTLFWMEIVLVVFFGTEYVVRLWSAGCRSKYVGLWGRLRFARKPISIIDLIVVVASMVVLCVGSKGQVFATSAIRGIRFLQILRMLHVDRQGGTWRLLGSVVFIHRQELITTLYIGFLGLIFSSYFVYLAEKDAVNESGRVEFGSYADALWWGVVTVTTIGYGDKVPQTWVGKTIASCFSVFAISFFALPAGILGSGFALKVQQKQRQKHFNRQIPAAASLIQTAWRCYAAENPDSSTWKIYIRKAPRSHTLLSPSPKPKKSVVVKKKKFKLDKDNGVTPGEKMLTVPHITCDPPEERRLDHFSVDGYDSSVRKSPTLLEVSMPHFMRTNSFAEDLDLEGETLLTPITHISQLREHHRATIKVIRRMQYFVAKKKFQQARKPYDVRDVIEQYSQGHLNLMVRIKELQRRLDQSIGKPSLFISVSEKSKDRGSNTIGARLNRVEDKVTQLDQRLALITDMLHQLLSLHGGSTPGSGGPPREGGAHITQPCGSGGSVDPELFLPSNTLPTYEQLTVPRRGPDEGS
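Medium – assay buffer, equal DMSO in all wells · Material – CHO-K1 cell line with stable KCNQ1 potassium channel expression · Signal – kinetic FluxOR thallium fluorescence, 10-s 1-Hz baseline, 110-s post-stimulus read · Compound – single concentration per compound, DMSO matched to controls · Schedule – 37 °C overnight plating, 90-min dark dye load, 20-min compound pretreatment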
KCNK3 inh: human KCNK3 channel inhibition, primary screen; CHO-KCNK3 thallium flux, FluxOR fluorescence; stronger effect = lower value; O14649; B-score at 10 µM; actives 0.84% (n = 340,000);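 active = B-score under library mean minus 4 SD, starting fluorescence ratio at most library mean plus 5 SD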;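 also: more negative B-score means stronger inhibition of thallium flux through KCNK3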
hERG protect: compounds protecting human hERG from proarrhythmic drug block; actives 0.51% (n = 310,000); Q12809; activation (rescue from dofetilide block), less the hit threshold, % at 10 µM; AID 1511; CHO-hERG, FluxOR thallium flux, dofetilide IC70 present;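 active = activation above the mean of controls blocked by dofetilide plus 5 SD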;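 also: thallium influx through hERG after potassium depolarization seen as dye fluorescence rise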
KCNQ1 block: human KCNQ1 channel inhibition | P51787 | CHO-K1 KCNQ1, FluxOR thallium flux fluorescence; stronger effect = higher value | B-score at 10 µM | actives 1.3% (n = 310,000) | AID 2642;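 active = compounds whose thallium flux B-score, printed positive for inhibition, exceeds three library SD while starting fluorescence stays within three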;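 also: channel opened by potassium depolarization with thallium stimulus after 20 min compound exposure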
Kir21 block: blocks the mouse Kir2.1 inward-rectifier potassium channel; HEK293-Kir2.1, FluxOR thallium flux fluorescence; stronger effect = lower value; AID 1672; B-score at 10 µM; actives 0.85% (n = 310,000);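 active = fluorescence ratio B-score at or below minus 3 SD of library scores, with starting-brightness B-score within 2 SD, cut at about -4.2 in these data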;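 also: channel flux triggered by added potassium and thallium sulfate stimulus; B-score of peak minus minimum fluorescence over baseline after thallium stimulus; more negative B-score means stronger Kir2.1 block with less thallium influx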
KCNK9 inh: inhibitors of human KCNK9 two-pore domain potassium channel; Q9NPC2; HEK293 KCNK9, FluxOR thallium flux fluorescence; stronger effect = lower value; B-score at 10 µM; actives 1.2% (n = 310,000);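 active = ratio B-score over 3 SD below the library mean, with starting fluorescence within 5 SD of its mean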;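 also: negative B-score means less thallium flux so channel inhibition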
KCNK9 inh conf: human KCNK9 inhibitor confirmation; shares compounds with KCNK9 inh; HEK293 KCNK9 cells, FluxOR thallium flux fluorescence; inhibition, % at 10 µM; actives 43% (n = 4,900); AID 492992;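 active = thallium signal inhibited by more than 5 SD of the compound-free buffer control wells, on both duplicate plates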;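 also: 0% = assay buffer control wells without compound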
Kir21 sel: tests whether KCNK9 modulators also affect mouse Kir2.1; actives 4% (n = 4,900); Kir2.1 cells, FluxOR thallium flux fluorescence; inhibition, % at 10 µM; shares compounds with KCNK9 inh;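 active = thallium signal drop more than 5 SD beyond the mean of the no-compound control wells, seen in both duplicate plates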;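 also: signal is fluorescence rise after thallium addition divided by baseline fluorescence; plate controls were assay buffer only for no effect and full block by chlorpromazine control for full effect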
KCNK9 uninduced: non-induced cell nonspecific activity of KCNK9 modulators; actives 40% (n = 4,900); shares compounds with KCNK9 inh; inhibition, % at 10 µM; non-induced KCNK9-HEK293, FluxOR thallium flux; AID 492997;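 active = thallium signal drop beyond 5 SD of the untreated control mean, on both duplicate plates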;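 also: plate controls were buffer only IC0 wells for no effect and SID17386958 at its maximal inhibitory level for full effect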
* hit, by the source's call; i = inactive; nt = not tested or not shown. In the library only some 3.8% were active in any assay of this set; here they are far more common.

SMILES | KCNQ1 act | KCNK3 inh | hERG protect | KCNQ1 block | Kir21 block | KCNK9 inh | KCNK9 inh conf | Kir21 sel | KCNK9 uninduced
COc1ccc(OC)c(CN2CCN(Cc3cccc4ccccc34)CC2)c1 | i | i | -20 | i | -0.38 | i | i | i | i
O=C(Nc1ccc2ccccc2c1)[C@@H]1C[C@H]1[C@@H](NP(=O)(c1ccccc1)c1ccccc1)c1ccccc1 | nt | i | nt | nt | nt | nt | nt | nt | nt
CC1=C(C(=O)Nc2ccccc2C)C(c2ccc(C)o2)N2C(=O)CSC2=N1 (stereo not drawn) | i | i | -6 | i | -0.36 | -8.3* | 38%* | i | 51%*
COc1cc(CNC2CCCCCCC2)cc(Cl)c1OC | i | i | -6 | i | -2.4 | i | nt | nt | nt
C[C@H](CO)N1C[C@H](C)[C@@H](CN(C)Cc2ccc(-c3ccccc3)cc2)Oc2c(NC(=O)Nc3ccc4c(c3)OCO4)cccc2C1=O | nt | i | nt | nt | nt | nt | nt | nt | nt
CCCCn1c(N)c(N(CCOC)C(=O)COC(=O)CSc2cc(C)c3ccccc3n2)c(=O)[nH]c1=O | i | i | -12 | i | 0.18 | i | nt | nt | nt
c1ccc(C2CCCN(Cc3nc(CC4CC4)no3)CC2)cc1 (stereo not drawn) | i | i | -12 | i | 1.9 | i | i | i | i
CCCCc1noc(-c2c(-c3ccccc3Cl)noc2C)n1 | i | i | -9 | i | 0.94 | i | i | i | i
O=c1[nH]n(Cc2ccccc2)c2ccccc12 | i | i | -13 | i | -1.9 | i | nt | nt | nt
Cc1cccc(N2CCN(C(=O)COc3cccc4c3OC(C)(C)C4)CC2)c1C | i | i | -9 | i | 0 | -8.7* | 25%* | i | i
COc1ccc(CC2(C)OC(c3ccc(Cl)cc3)=NN2C(C)=O)cc1 (stereo not drawn) | i | i | -17 | i | 0 | i | i | i | i
COc1ccccc1-c1cccc([C@@H]2C[C@H]3[C@H](CON3C)CN2C)c1 | nt | i | nt | nt | nt | nt | nt | nt | nt
CC(C)(C)c1ccc(OCCC(=O)OCC(=O)NC2CCCCC2)cc1 | i | i | -9 | i | -1 | i | nt | nt | nt
c1ccc(-c2csc3ncnc(N4CCc5ccccc5C4)c23)cc1 | i | i | -13 | i | -8.5* | -11* | 55%* | i | 38%*
Cc1ccc(C)c(N2CCN(C3CCCCC3NS(=O)(=O)c3ccccc3)CC2)c1 (stereo not drawn) | i | -12* | -7 | 8* | 0.68 | -16* | 52%* | i | 31%*
CCN(C(=O)COC(=O)c1cc([N+](=O)[O-])ccc1N1CCOCC1)C1CCCCC1 | i | i | -2 | i | 0.03 | i | nt | nt | nt
CC1CC(C)CN(S(=O)(=O)c2ccc(C(=O)N3CCN(c4ccccc4)CC3)cc2)C1 (stereo not drawn) | i | i | -5 | i | 0.64 | i | i | i | i
CCCCCC(=O)Nc1ccccc1N1CCN(c2ccccc2)CC1 | i | -11* | -5 | i | 0.14 | -13* | 49%* | i | 36%*
CC[C@]12c3[nH]c4ccc(Cl)cc4c3CCN1C(=O)[C@@H](CC(=O)NCCCn1ccnc1)C[C@@H]2C(=O)N1CCN(C(=O)c2ccco2)CC1 | nt | i | nt | nt | nt | nt | nt | nt | nt
Cc1nn(Cc2ccc(Cl)cc2)c(=O)n1N(C)c1ncc(C(F)(F)F)cc1Cl | i | i | -6 | i | -1.1 | i | i | i | i
NC(=O)COC(=O)c1oc2ccccc2c1CSc1ccc(Cl)cc1 | i | i | -10 | i | 0.03 | i | nt | nt | nt
Cc1cccc(NC(=O)CCCN=C2NS(=O)(=O)c3ccccc32)c1C | nt | i | nt | nt | nt | nt | nt | nt | nt
Cc1ccc(S(=O)(=O)NCc2csc(-c3cccs3)n2)cc1 | i | i | -6 | i | -1.4 | i | nt | nt | nt
CCC(=O)N(CCC(c1ccco1)C(C)C)Cc1ccccc1 (stereo not drawn) | i | i | -16 | i | -6.1* | -11* | i | i | 34%*
Cc1ccc(CNC(=O)NCc2ccccc2)cc1 | i | i | -5 | i | 0.54 | i | nt | nt | nt
SMILES | KCNQ1 act | KCNK3 inh | hERG protect | KCNQ1 block | Kir21 block | KCNK9 inh | KCNK9 inh conf | Kir21 sel | KCNK9 uninduced
Cc1noc(C)c1CSc1nc2ccccc2c(=O)n1-c1ccc(F)cc1F | i | i | -7 | i | -0.55 | i | i | i | 25%*
Cc1ccc(S(=O)(=O)N2CCC(=O)N(CCOCc3cccc(F)c3)CC2)cc1 | i | i | -10 | i | 1.1 | i | nt | nt | nt
O=C(Nc1cccc(-c2nc3ncccc3o2)c1)c1cc2ccccc2o1 | i | i | -22 | i | 0.89 | -8.3* | 66%* | i | i
Cc1ccc(C(=O)COC(=O)CSc2cccc3cccnc23)c(C)c1 | i | i | -8 | i | 0.55 | i | i | i | i
COc1ccc(C2N(C(=O)N(C)C)CCN2S(=O)(=O)c2ccc(OC)cc2)cc1 (stereo not drawn) | i | i | -12 | i | 0.55 | i | nt | nt | nt
N#CC1=C(N)SC(N)=C(C#N)C1c1ccc([N+](=O)[O-])cc1 | i | i | -6 | i | -0.39 | i | i | i | i
Clc1ccc(-c2ccc(-c3nn4c(-c5ccco5)nnc4s3)o2)cc1 | i | i | -9 | i | 0.29 | -9.8* | 40%* | i | i
CC/C(=N\N=C1\SC(C)C(=O)N1Cc1ccco1)c1ccccc1 (stereo not drawn) | i | i | -12 | i | 0.36 | i | i | i | 26%*
COC(=O)C(NC(=O)c1ccccc1C)(Nc1ncc(S(=O)(=O)c2ccc([N+](=O)[O-])cc2)s1)C(F)(F)F (stereo not drawn) | i | i | -12 | i | 0.34 | i | i | i | i
CCOC(=O)c1c(NC(=O)CSc2nnc(C)s2)sc2c1CCC(C)C2 (stereo not drawn) | i | i | -13 | i | 0.21 | -9.8* | i | i | 52%*
Cc1nc2c(C)cccn2c1/C(O)=C1\C(=O)C(=O)N(CCN(C)C)C1c1cccs1 (stereo not drawn) | nt | i | nt | nt | nt | nt | nt | nt | nt
O=C(NCc1ccccc1Cl)c1ccc(CS(=O)Cc2ccc(Cl)cc2)o1 (stereo not drawn) | i | i | -12 | i | 0.18 | i | nt | nt | nt
CN(C[C@H](Cc1ccccc1)N(C[C@@H](Cc1cccc2ccccc12)N(CCc1ccccc1)N=O)N=O)N=O | i | i | -5 | i | 1.3 | -8.5* | i | i | 38%*

Screens from PubChem BioAssay.
